Measured values from ChEMBL document CHEMBL1143553, “Muscarinic allosteric enhancers of ligand binding: pivotal pharmacophoric elements in hexamethonio-type agents” (J Med Chem, 2005).

Key:
Format in all cases: tissue-based
[1] = molecular target: T1, Muscarinic acetylcholine receptor M2 (Sus scrofa) (UniProt P06199); test: Inhibition of [3H]NMS dissociation from muscarinic acetylcholine receptor M2 of pig heart ventricle homogenates; n=11
T1 sequence (whole entry): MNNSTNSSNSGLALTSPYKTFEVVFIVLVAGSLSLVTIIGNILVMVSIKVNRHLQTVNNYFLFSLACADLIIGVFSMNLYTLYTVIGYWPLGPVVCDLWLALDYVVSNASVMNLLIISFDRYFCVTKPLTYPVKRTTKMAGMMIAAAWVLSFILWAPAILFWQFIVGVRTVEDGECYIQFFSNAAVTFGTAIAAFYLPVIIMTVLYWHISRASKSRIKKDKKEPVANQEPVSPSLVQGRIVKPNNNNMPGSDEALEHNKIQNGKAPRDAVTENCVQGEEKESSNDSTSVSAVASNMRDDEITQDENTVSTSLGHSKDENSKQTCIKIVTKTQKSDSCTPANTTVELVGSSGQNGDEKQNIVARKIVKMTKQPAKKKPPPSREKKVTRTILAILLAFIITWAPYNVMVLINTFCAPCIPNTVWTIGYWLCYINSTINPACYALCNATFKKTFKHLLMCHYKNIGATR
Summary of the method: (§1)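 Two-point kinetic dissociation assay in porcine heart homogenates (M2) at 37 °C, 3 mM MgHPO4/50 mM Tris-HCl, pH 7.3. Membranes were preincubated 30 min with 0.2 nM [3H]NMS. Dissociation was started by 1 µM atropine alone or plus test compound, and specific binding measured at t = 0 and 10. Apparent k-1 relative to control was plotted against log concentration and fitted by four-parameter logistic (slope unity) for EC50,diss.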

[2] = molecular target: T1, Muscarinic acetylcholine receptor M2 (Sus scrofa); test: Cooperativity for muscarinic acetylcholine receptor M2 of pig heart ventricle homogenates; n=8
Summary of the method: (§2)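 Pig heart ventricle homogenate (M2) equilibrium binding at 37 °C in 3 mM MgHPO4/50 mM Tris-HCl, pH 7.3. Increasing concentrations of test compound were incubated with membranes and 0.2 nM [3H]NMS. Incubation time for equilibrium in presence of allosteric agent was computed from dissociation kinetics. Nonspecific binding was defined with 1 µM atropine. Bound and free were separated by vacuum filtration, with scintillation counting.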

[3] = molecular target: T1, Muscarinic acetylcholine receptor M2 (Sus scrofa); test: Affinity for muscarinic acetylcholine receptor M2 of pig heart ventricle homogenates; n=8; summary of the method: as §2
[4] = molecular target: T1, Muscarinic acetylcholine receptor M2 (Sus scrofa); test: Cooperativity against muscarinic acetylcholine receptor M2 of pig heart ventricle homogenates; n=; summary of the method: as §2
[5] = molecular target: T1, Muscarinic acetylcholine receptor M2 (Sus scrofa); test: Inhibition of [3H]NMS dissociation from muscarinic acetylcholine receptor M2 of pig heart ventricle homogenates; n=3; summary of the method: as §1
[6] = molecular target: T1, Muscarinic acetylcholine receptor M2 (Sus scrofa); test: Affinity for muscarinic acetylcholine receptor M2 of pig heart ventricle homogenates; n=3; summary of the method: as §2
[7] = molecular target: T1, Muscarinic acetylcholine receptor M2 (Sus scrofa); test: Inhibition of [3H]NMS dissociation from muscarinic acetylcholine receptor M2 of pig heart ventricle homogenates; n=6; summary of the method: as §1
[8] = molecular target: T1, Muscarinic acetylcholine receptor M2 (Sus scrofa); test: Affinity for muscarinic acetylcholine receptor M2 of pig heart ventricle homogenates; n=4; summary of the method: as §2
[9] = molecular target: T1, Muscarinic acetylcholine receptor M2 (Sus scrofa); test: Cooperativity for muscarinic acetylcholine receptor M2 of pig heart ventricle homogenates; n=4; summary of the method: as §2
[10] = molecular target: T1, Muscarinic acetylcholine receptor M2 (Sus scrofa); test: Affinity for muscarinic acetylcholine receptor M2 of pig heart ventricle homogenates; n=5; summary of the method: as §2
[11] = molecular target: T1, Muscarinic acetylcholine receptor M2 (Sus scrofa); test: Inhibition of [3H]NMS dissociation from muscarinic acetylcholine receptor M2 of pig heart ventricle homogenates; n=5; summary of the method: as §1
[12] = molecular target: T1, Muscarinic acetylcholine receptor M2 (Sus scrofa); test: Cooperativity for muscarinic acetylcholine receptor M2 of pig heart ventricle homogenates; n=5; summary of the method: as §2

CC(C)(CN1C(=O)c2cccc3cccc(c23)C1=O)C[N+](C)(C)CCCCCC[N+](C)(C)CCCN1C(=O)c2ccccc2C1=O
pEC50 diss [1]: 8.36
p alpha [2]: 0.37
pKA [3]: 8.29

CC(C)(CN1C(=O)c2ccccc2C1=O)C[N+](C)(C)CCCCCC[N+](C)(C)CCCN1C(=O)c2cccc3cccc(c23)C1=O
p alpha [4]: -0.01
pEC50 diss [5]: 7.28
pKA [6]: 7.28

C[N+](C)(CCCCCC[N+](C)(C)CCCN1C(=O)c2cccc3cccc(c23)C1=O)CCCN1C(=O)c2ccccc2C1=O
pEC50 diss [7]: 6.94
pKA [8]: 7.24
p alpha [9]: -0.2

CC(C)(CN1C(=O)c2ccccc2C1=O)C[N+](C)(C)CCCCCC[N+](C)(C)CC(C)(C)CN1C(=O)c2cccc3cccc(c23)C1=O
pKA [10]: 7.41
pEC50 diss [11]: 7.73
p alpha [12]: 0.56
